Source: ChEMBL document CHEMBL1275445, “Low beta-lactamase-negative ampicillin-resistant Haemophilus influenzae strains are best detected by testing amoxicillin susceptibility by the broth microdilution method” (2008)
In brackets after ≈: the same amount, converted by molar mass.

Tests used:
Type in all cases: functional
Haemophilus influenzae [1] = experiment: Antibacterial activity against Beta-lactamase positive Haemophilus influenzae isolate harboring fst1 mutant gene after 20 to 24 hrs by Etest method in presence of clavulanic acid
Summary of the method: (§1)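 Etest on clinical H. influenzae isolates genotyped for ftsI and blaTEM by PCR and sequencing; β-lactamase status by nitrocefin chromogenic test. Colonies from overnight chocolate agar suspended in saline to McFarland 0.5, swabbed confluently onto 150-mm agar plates, strips placed radially; 35°C, 5% CO2, 20 to 24 h. MIC read where inhibition ellipse meets strip, rounded up to next log2 concentration.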

Haemophilus influenzae [2] = experiment: Antibacterial activity against Beta-lactamase positive Haemophilus influenzae isolate after 20 to 24 hrs by Etest method
Summary of the method: (§2)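 Etest on clinical H. influenzae isolates genotyped by ftsI/blaTEM sequencing. Overnight chocolate-agar colonies were suspended in saline to McFarland 0.5 and swabbed confluently onto 150-mm agar plates. Strips were placed radially, then plates incubated at 35°C in 5% CO2 for 20 to 24 h. MIC read where the inhibition ellipse meets the strip. Values rounded up to the next log2 step.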

Haemophilus influenzae [3] = experiment: Antibacterial activity against Beta-lactamase positive Haemophilus influenzae assessed as resistant isolates after 20 to 24 hrs by Etest method; summary of the method: as §2
Haemophilus influenzae [4] = experiment: Antibacterial activity against Beta-lactamase negative Haemophilus influenzae harboring fst1 mutant gene assessed as susceptible isolates after 20 to 24 hrs by broth microdilution method
Summary of the method: (§3)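 Broth microdilution per CLSI on clinical H. influenzae isolates genotyped by ftsI/blaTEM PCR and sequencing. Medium: Mueller-Hinton broth with HTM supplement and yeast extract (5%). Inoculum about 5 x 10^5 CFU/ml, confirmed by colony counts on chocolate agar. Incubation 35°C, 20 to 24 h, 5% CO2. MIC was the lowest concentration inhibiting growth. Amoxicillin-clavulanic acid tested at 2:1. β-lactamase status determined by nitrocefin test.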

Haemophilus influenzae [5] = experiment: Antibacterial activity against Beta-lactamase negative Haemophilus influenzae assessed as susceptible isolates after 20 to 24 hrs by broth microdilution method
Summary of the method: (§4)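 CLSI broth microdilution in Mueller-Hinton broth with HTM supplement and yeast extract (5%), inoculum about 5 x 10^5 CFU/ml (checked by colony counts on chocolate agar); 35°C, 20–24 h in 5% CO2. MIC = lowest concentration inhibiting growth; amoxicillin-clavulanic acid at 2:1. β-lactamase status by nitrocephin test.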

Haemophilus influenzae [6] = experiment: Antibacterial activity against Beta-lactamase negative Haemophilus influenzae isolate after 20 to 24 hrs by broth microdilution method; summary of the method: as §3
Haemophilus influenzae [7] = experiment: Antibacterial activity against Beta-lactamase positive Haemophilus influenzae assessed as susceptible isolates after 20 to 24 hrs by broth microdilution method; summary of the method: as §3
Haemophilus influenzae [8] = experiment: Antibacterial activity against Beta-lactamase negative Haemophilus influenzae isolate after 20 to 24 hrs by broth microdilution method in presence of clavulanic acid
Summary of the method: (§5)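 Broth microdilution per CLSI, with plates incubated in 5% CO2. Mueller-Hinton broth with HTM supplement and yeast extract (5%). Inoculum about 5 x 10^5 CFU/ml, checked by colony counts on chocolate agar. Amoxicillin-clavulanic acid at 2:1 ratio. 35°C, 20 to 24 h. MIC is the lowest concentration inhibiting growth. Isolates genotyped for ftsI/blaTEM by sequencing; β-lactamase by nitrocefin test.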

Haemophilus influenzae [9] = experiment: Antibacterial activity against Beta-lactamase positive Haemophilus influenzae isolate after 20 to 24 hrs by broth microdilution method; summary of the method: as §4
Haemophilus influenzae [10] = experiment: Antibacterial activity against Beta-lactamase positive Haemophilus influenzae isolate after 20 to 24 hrs by Etest method in presence of clavulanic acid; summary of the method: as §1
Haemophilus influenzae [11] = experiment: Antibacterial activity against Beta-lactamase negative Haemophilus influenzae isolate harboring fst1 mutant gene after 20 to 24 hrs by broth microdilution method in presence of clavulanic acid; summary of the method: as §5
Haemophilus influenzae [12] = experiment: Antibacterial activity against Beta-lactamase negative Haemophilus influenzae isolate after 20 to 24 hrs by Etest method; summary of the method: as §2
Haemophilus influenzae [13] = experiment: Antibacterial activity against Beta-lactamase negative Haemophilus influenzae isolate harboring fst1 mutant gene after 20 to 24 hrs by broth microdilution method; summary of the method: as §3
Haemophilus influenzae [14] = experiment: Antibacterial activity against Beta-lactamase negative Haemophilus influenzae harboring fst1 mutant gene assessed as resistant isolates after 20 to 24 hrs by broth microdilution method; summary of the method: as §3
Haemophilus influenzae [15] = experiment: Antibacterial activity against Beta-lactamase positive Haemophilus influenzae assessed as susceptible isolates after 20 to 24 hrs by Etest method
Summary of the method: (§6)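 Confluent swab of agar plates with saline suspension of overnight chocolate-agar colonies at McFarland 0.5; Etest strips placed radially; 35°C, 5% CO2, 20–24 h. MIC read where the inhibition ellipse meets the strip, rounded up to next log2 concentration. β-lactamase status by nitrocephin chromogenic cephalosporin test; genotype by ftsI/blaTEM sequencing.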

Haemophilus influenzae [16] = experiment: Antibacterial activity against Beta-lactamase negative Haemophilus influenzae isolate harboring fst1 mutant gene after 20 to 24 hrs by Etest method in presence of clavulanic acid; summary of the method: as §1
Haemophilus influenzae [17] = experiment: Antibacterial activity against Beta-lactamase negative Haemophilus influenzae assessed as susceptible isolates after 20 to 24 hrs by Etest method; summary of the method: as §6
Haemophilus influenzae [18] = experiment: Antibacterial activity against Beta-lactamase positive Haemophilus influenzae isolate after 20 to 24 hrs by broth microdilution method in presence of clavulanic acid; summary of the method: as §5
Haemophilus influenzae [19] = experiment: Antibacterial activity against Beta-lactamase negative Haemophilus influenzae isolate harboring fst1 mutant gene after 20 to 24 hrs by Etest method; summary of the method: as §2
Haemophilus influenzae [20] = experiment: Antibacterial activity against Beta-lactamase positive Haemophilus influenzae isolate harboring fst1 mutant gene after 20 to 24 hrs by Etest method; summary of the method: as §2
Haemophilus influenzae [21] = experiment: Antibacterial activity against Beta-lactamase negative Haemophilus influenzae harboring fst1 mutant gene assessed as susceptible isolates after 20 to 24 hrs by Etest method; summary of the method: as §2
Haemophilus influenzae [22] = experiment: Antibacterial activity against Beta-lactamase negative Haemophilus influenzae isolate after 20 to 24 hrs by Etest method in presence of clavulanic acid; summary of the method: as §1
Haemophilus influenzae [23] = experiment: Antibacterial activity against Beta-lactamase positive Haemophilus influenzae isolate harboring fst1 mutant gene after 20 to 24 hrs by broth microdilution method in presence of clavulanic acid; summary of the method: as §5
Haemophilus influenzae [24] = experiment: Antibacterial activity against Beta-lactamase positive Haemophilus influenzae isolate harboring fst1 mutant gene after 20 to 24 hrs by broth microdilution method; summary of the method: as §3
Haemophilus influenzae [25] = experiment: Antibacterial activity against Beta-lactamase negative Haemophilus influenzae with PBP3 mutation
Haemophilus influenzae [26] = experiment: Antibacterial activity against Beta-lactamase positive Haemophilus influenzae assessed as resistant isolates after 20 to 24 hrs by broth microdilution method; summary of the method: as §3
Haemophilus influenzae [27] = experiment: Antibacterial activity against Beta-lactamase positive Haemophilus influenzae harboring fst1 mutant gene assessed as resistant isolates after 20 to 24 hrs by broth microdilution method; summary of the method: as §3
Haemophilus influenzae [28] = experiment: Antibacterial activity against Beta-lactamase positive Haemophilus influenzae harboring fst1 mutant gene assessed as resistant isolates after 20 to 24 hrs by Etest method; summary of the method: as §2
Haemophilus influenzae [29] = experiment: Antibacterial activity against Beta-lactamase negative Haemophilus influenzae harboring fst1 mutant gene assessed as resistant isolates after 20 to 24 hrs by Etest method; summary of the method: as §2
Haemophilus influenzae [30] = experiment: Antibacterial activity against Beta-lactamase positive Haemophilus influenzae harboring fst1 mutant gene assessed as susceptible isolates after 20 to 24 hrs by Etest method; summary of the method: as §2
Haemophilus influenzae [31] = experiment: Antibacterial activity against Beta-lactamase negative Haemophilus influenzae assessed as resistant isolates after 20 to 24 hrs by broth microdilution method; summary of the method: as §3
Haemophilus influenzae [32] = experiment: Antibacterial activity against Beta-lactamase negative Haemophilus influenzae assessed as resistant isolates after 20 to 24 hrs by Etest method
Haemophilus influenzae [33] = experiment: Antibacterial activity against Beta-lactamase positive Haemophilus influenzae harboring fst1 mutant gene assessed as susceptible isolates after 20 to 24 hrs by broth microdilution method; summary of the method: as §3
Haemophilus influenzae [34] = experiment: Antibacterial activity against Beta-lactamase negative ampicillin-resistant Haemophilus influenzae isolate with SSN motif mutation after 20 to 24 hrs by disk diffusion method using <=29 mm disk
Summary of the method: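 Disk diffusion per CLSI on HTM base with HTM supplement and yeast extract (5%). Inoculum McFarland 0.5. Incubation 20 to 24 h at 35°C in 5% CO2. Cefixime disk 5 µg. Isolates genotyped for ftsI (SSN motif) by PCR and sequencing. Zone diameter measured.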

Haemophilus influenzae [35] = experiment: Antibacterial activity against Beta-lactamase negative ampicillin-resistant Haemophilus influenzae isolate with SSN motif mutation after 20 to 24 hrs by Etest method; summary of the method: as §2
Haemophilus influenzae [36] = experiment: Antibacterial activity against Beta-lactamase negative ampicillin-resistant Haemophilus influenzae isolate with SSN motif mutation after 20 to 24 hrs by broth microdilution method; summary of the method: as §3

Row | Compound | MIC50 (Haemophilus influenzae [2]) | MIC90 (Haemophilus influenzae [2]) | Activity (Haemophilus influenzae [3]) | Activity (Haemophilus influenzae [4]) | Activity (Haemophilus influenzae [5]) | MIC50 (Haemophilus influenzae [6]) | MIC90 (Haemophilus influenzae [6]) | Activity (Haemophilus influenzae [7]) | MIC50 (Haemophilus influenzae [9]) | MIC90 (Haemophilus influenzae [9]) | MIC50 (Haemophilus influenzae [12]) | MIC90 (Haemophilus influenzae [12]) | MIC50 (Haemophilus influenzae [13]) | MIC90 (Haemophilus influenzae [13]) | Activity (Haemophilus influenzae [14]) | Activity (Haemophilus influenzae [15]) | Activity (Haemophilus influenzae [17]) | MIC50 (Haemophilus influenzae [19]) | MIC90 (Haemophilus influenzae [19]) | MIC50 (Haemophilus influenzae [20]) | other results
1 | CC1(C)S[C@@H]2[C@H](NC(=O)[C@H](N)c3ccc(O)cc3)C(=O)N2[C@H]1C(=O)O [AMOXICILLIN] | 4 µg/mL (≈ 10.9 µM) | 16 µg/mL (≈ 43.8 µM) | 85% | 20.6% | 100% | 0.5 µg/mL (≈ 1.37 µM) | 0.5 µg/mL (≈ 1.37 µM) | 0% | ≥ 64 µg/mL | ≥ 64 µg/mL | 0.5 µg/mL (≈ 1.37 µM) | 0.5 µg/mL (≈ 1.37 µM) | 2 µg/mL (≈ 5.47 µM) | 4 µg/mL (≈ 10.9 µM) | 35.3% | 5% | 100% | 1 µg/mL (≈ 2.74 µM) | 2 µg/mL (≈ 5.47 µM) | 32 µg/mL (≈ 87.6 µM) | MIC (Haemophilus influenzae [1]): 0.5 µg/mL; MIC (Haemophilus influenzae [6]): 0.5 µg/mL (≈ 1.37 µM); MIC (Haemophilus influenzae [8]): 0.5 µg/mL; MIC (Haemophilus influenzae [10]): 0.25 µg/mL; MIC (Haemophilus influenzae [11]): 0.5 µg/mL; MIC (Haemophilus influenzae [16]): 0.25 µg/mL; MIC (Haemophilus influenzae [18]): 0.25 µg/mL; MIC90 (Haemophilus influenzae [20]): 64 µg/mL (≈ 175 µM); Activity (Haemophilus influenzae [21]): 67.6%; MIC (Haemophilus influenzae [22]): 0.25 µg/mL; MIC (Haemophilus influenzae [23]): 1 µg/mL; MIC (Haemophilus influenzae [24]): ≥ 32 µg/mL
2 | CC1(C)S[C@@H]2[C@H](NC(=O)[C@H](N)c3ccccc3)C(=O)N2[C@H]1C(=O)O [AMPICILLIN] | 4 µg/mL (≈ 11.4 µM) | 16 µg/mL (≈ 45.8 µM) | 85% | 76.5% | 100% | ≤ 0.25 µg/mL | 0.5 µg/mL (≈ 1.43 µM) | 0% | ≥ 32 µg/mL | ≥ 32 µg/mL | 0.25 µg/mL (≈ 0.715 µM) | 0.5 µg/mL (≈ 1.43 µM) | 1 µg/mL (≈ 2.86 µM) | 2 µg/mL (≈ 5.72 µM) | 2.9% | 5% | 100% | 1 µg/mL (≈ 2.86 µM) | 2 µg/mL (≈ 5.72 µM) | 32 µg/mL (≈ 91.6 µM) | MIC (Haemophilus influenzae [25]): >=2 ug; MIC (Haemophilus influenzae [6]): ≤ 0.25 µg/mL; MIC90 (Haemophilus influenzae [20]): 64 µg/mL (≈ 183 µM); Activity (Haemophilus influenzae [21]): 88.2%; MIC (Haemophilus influenzae [24]): ≥ 32 µg/mL
3 | N[C@@H](C(=O)N[C@@H]1C(=O)N2C(C(=O)O)=C(Cl)CS[C@H]12)c1ccccc1 [CEFACLOR ANHYDROUS] | 1 µg/mL (≈ 2.72 µM) | 2 µg/mL (≈ 5.44 µM) | 0% | 94.1% | 100% | 2 µg/mL (≈ 5.44 µM) | 4 µg/mL (≈ 10.9 µM) | 0% | 8 µg/mL (≈ 21.8 µM) | 16 µg/mL (≈ 43.5 µM) | 1 µg/mL (≈ 2.72 µM) | 2 µg/mL (≈ 5.44 µM) | 8 µg/mL (≈ 21.8 µM) | 8 µg/mL (≈ 21.8 µM) | 0% | 100% | 100% | 4 µg/mL (≈ 10.9 µM) | 16 µg/mL (≈ 43.5 µM) | 4 µg/mL (≈ 10.9 µM) | Activity (Haemophilus influenzae [26]): 5%; MIC (Haemophilus influenzae [2]): 1 µg/mL (≈ 2.72 µM); Activity (Haemophilus influenzae [27]): 0%; Activity (Haemophilus influenzae [28]): 20%; Activity (Haemophilus influenzae [29]): 5.9%; MIC90 (Haemophilus influenzae [20]): 32 µg/mL (≈ 87 µM); Activity (Haemophilus influenzae [30]): 73.3%; Activity (Haemophilus influenzae [21]): 76.5%; Activity (Haemophilus influenzae [31]): 0%; Activity (Haemophilus influenzae [32]): 0%; Activity (Haemophilus influenzae [33]): 80%; MIC50 (Haemophilus influenzae [24]): 8 µg/mL (≈ 21.8 µM); MIC90 (Haemophilus influenzae [24]): 16 µg/mL (≈ 43.5 µM)
4 | C=CC1=C(C(=O)O)N2C(=O)[C@@H](NC(=O)/C(=N\OCC(=O)O)c3csc(N)n3)[C@H]2SC1 [CEFIXIME] |  |  |  |  |  |  |  |  |  |  |  |  |  |  |  |  |  |  |  |  | MIC (Haemophilus influenzae [34]): ≥ 0.5 µg/mL; MIC (Haemophilus influenzae [35]): ≥ 0.5 µg/mL; MIC (Haemophilus influenzae [36]): ≥ 0.5 µg/mL
